Measurements taken from ChEMBL document CHEMBL1129067, “Dioxabicyclooctanyl naphthalenenitriles as nonredox 5-lipoxygenase inhibitors: structure-activity relationship study directed toward the improvement of metabolic stability” (J Med Chem, 1996).

Columns and labels:
Homo sapiens [1] = species on record: Homo sapiens; assay: Compound was tested for the inhibition of LTB4 production in human whole blood (HWB); assay type: functional
Procedure, shortened: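 LTB4 generation measured in human whole blood. IC50 values are the mean of at least two independent titrations, though some values come from a single titration. Where more than two IC50 values were determined, the 95% confidence limits were within 90% of the mean.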

[2] = biological target: T1, Polyunsaturated fatty acid 5-lipoxygenase (Homo sapiens, UniProt P09917); assay: Potency to inhibit oxidation of arachidonic acid by recombinant human 5-lipoxygenase
T1 sequence (P09917 whole entry): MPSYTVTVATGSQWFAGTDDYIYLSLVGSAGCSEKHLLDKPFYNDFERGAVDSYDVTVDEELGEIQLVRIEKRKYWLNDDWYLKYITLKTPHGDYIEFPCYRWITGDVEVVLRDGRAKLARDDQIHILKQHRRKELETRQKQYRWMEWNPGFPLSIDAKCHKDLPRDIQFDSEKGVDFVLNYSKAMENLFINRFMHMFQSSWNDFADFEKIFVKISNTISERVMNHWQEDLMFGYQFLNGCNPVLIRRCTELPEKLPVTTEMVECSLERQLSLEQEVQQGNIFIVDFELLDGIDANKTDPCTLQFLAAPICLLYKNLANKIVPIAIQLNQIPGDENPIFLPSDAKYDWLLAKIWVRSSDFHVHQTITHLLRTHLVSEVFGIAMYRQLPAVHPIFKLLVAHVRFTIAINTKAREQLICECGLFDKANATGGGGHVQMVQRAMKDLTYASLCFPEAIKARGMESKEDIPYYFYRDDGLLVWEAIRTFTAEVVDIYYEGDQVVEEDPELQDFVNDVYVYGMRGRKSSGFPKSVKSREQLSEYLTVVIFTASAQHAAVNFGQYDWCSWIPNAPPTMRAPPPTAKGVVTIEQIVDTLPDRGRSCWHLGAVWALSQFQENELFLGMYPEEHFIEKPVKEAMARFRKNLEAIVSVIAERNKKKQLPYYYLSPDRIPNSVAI

Homo sapiens [3] = species on record: Homo sapiens; assay: Test inhibition of LTB4 production in human peripheral blood polymorphonuclear leukocytes (HPMN); assay type: functional
Procedure, shortened: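 LTB4 generation measured in human peripheral blood polymorphonuclear leukocytes. IC50 values are the mean of at least two independent determinations, though some values come from a single titration.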

Row | SMILES | IC50 (Homo sapiens [1]; Homo sapiens, Blood) | IC50 [2] | IC50 (Homo sapiens [3]; Homo sapiens) | IC50 (Homo sapiens [3]) | IC50 (Homo sapiens [1])
1 | COC1CC(O)(c2cccc(COc3ccc4c(-c5ccccc5)c5c(cc4c3)C(=O)OC5)c2)CCO1 (stereo unspecified) | 120 nM | 23 nM | 2 nM | – | –
2 | Cn1nnc(-c2cc(-c3ccoc3)c3ccc(OCc4cccc(C5(O)CCOCC5)c4)cc3c2)n1 | 80 nM | 80 nM | 2 nM | – | –
3 | O=C(c1ccccc1)c1cc(-c2ccoc2)c2ccc(OCc3cccc(C4(O)CCOCC4)c3)cc2c1 | 200 nM | 70 nM | 1 nM | – | –
4 | COc1ccc(-c2c3c(cc4cc(OCc5cccc(C6(O)CCOCC6)c5)ccc24)C(=O)OC3)cc1 | – | 6000 nM | 89 nM | – | –
5 | CC1OC(=O)c2cc3cc(OCc4cccc(C5(O)CCOCC5)c4)ccc3c(-c3ccccc3)c21 (stereo unspecified) | > 3000 nM | 1300 nM | 150 nM | – | –
6 | CC1(C)OC(=O)c2cc3cc(OCc4cccc(C5(O)CCOCC5)c4)ccc3c(-c3ccccc3)c21 | > 3000 nM | > 6000 nM | 80 nM | – | –
7 | CC(C)(O)c1cc(-c2ccccc2)c2ccc(OCc3cccc(C4(O)CCOCC4)c3)cc2c1 | – | – | 59 nM | – | –
8 | OC1(c2cccc(COc3ccc4c(-c5ccoc5)cc(Cc5nccs5)cc4c3)c2)CCOCC1 | 660 nM | 140 nM | 1 nM | – | –
9 | O=C1OCc2c1cc1cc(OCc3cccc(C4(O)CCOCC4)c3)ccc1c2-c1ccsc1 | 50 nM | 27 nM | 2 nM | – | –
10 | O=C1OCc2c1cc1cc(OCc3cccc(C4(O)CCOCC4)c3)ccc1c2-c1ccccc1Cl | 1100 nM | 380 nM | 11 nM | – | –
11 | O=C(c1cccnc1)c1cc(-c2ccoc2)c2ccc(OCc3cccc(C4(O)CCOCC4)c3)cc2c1 | 370 nM | 120 nM | 7 nM | – | –
12 | O=C1OCc2c1cc1cc(OCc3cccc(C4(O)CCOCC4)c3)ccc1c2-c1ccco1 | 450 nM | 280 nM | 5 nM | – | –
13 | O=C1OCc2c1cc1cc(OCc3cccc(C4(O)CCOCC4)c3)ccc1c2-c1cccnc1 | 1200 nM | 720 nM | 25 nM | – | –
14 | CCCCc1cc(C(=O)OC)cc2cc(OCc3cccc(C4(O)CCOCC4)c3)ccc12 | – | 2200 nM | 15 nM | – | –
15 | COC(=O)c1cc(-c2ccccc2)c2ccc(OCc3cccc(C4(O)CCOCC4)c3)cc2c1 | 100 nM | 70 nM | 3 nM | – | –
16 | O=C1OCc2c1cc1cc(OCc3cccc(C4(O)CCOCC4)c3)ccc1c2-c1ccc(F)cc1 | 410 nM | 140 nM | 3 nM | – | –
17 | O=C1OCc2c1cc1cc(OCc3cccc(C4(O)CCOC(O)C4)c3)ccc1c2-c1ccccc1 (stereo unspecified) | 1600 nM | 810 nM | 15 nM | – | –
18 | O=C1OCc2c1cc1cc(OCc3cccc(C4(O)CCOCC4)c3)ccc1c2-c1ccc(Cl)cc1 | > 3000 nM | 5500 nM | 26 nM | – | –
19 | COc1cccc(-c2c3c(cc4cc(OCc5cccc(C6(O)CCOCC6)c5)ccc24)C(=O)OC3)c1 | 260 nM | 80 nM | 4 nM | – | –
20 | COCc1cc(-c2ccccc2)c2ccc(OCc3cccc(C4(O)CCOCC4)c3)cc2c1 | 200 nM | 160 nM | 4 nM | – | –
21 | N#Cc1cc(-c2ccoc2)c2ccc(OCc3cccc(C4(O)CC5COC(C4)O5)c3)cc2c1 (stereo unspecified) | 150 nM | 190 nM | 3 nM | – | –
22 | N#Cc1cc(-c2ccoc2)c2ccc(OCc3cccc(C4(O)CCOCC4)c3)cc2c1 | 10 nM | 30 nM | 2 nM | – | –
23 | O=C1OCc2c1cc1cc(OCc3cccc(C4(O)CC5COC(C4)O5)c3)ccc1c2-c1ccoc1 (stereo in doubt; 3u) | – | 140 nM | – | 7 nM | –
24 | O=C1OCc2c1cc1cc(OCc3cccc(C4(O)CC5COC(C4)O5)c3)ccc1c2-c1ccoc1 (stereo in doubt; 3v) | – | 340 nM | – | 21 nM | 2100 nM
25 | COC1(c2cc(F)cc(OCc3ccc4c(ccc(=O)n4C)c3)c2)CCOCC1 [ZD-2138] | 80 nM | 330 nM | 10 nM | – | –
26 | CC(c1cc2ccccc2s1)N(O)C(N)=O (stereo unspecified) [ZILEUTON] | 2000 nM | – | – | – | –
